Experimental data gathered from unrelated publications.
Protocols differ between the studies behind these lines.
Target: Phosphatidylinositol 4-kinase beta (PI4KB, Homo sapiens, UniProt Q9UBF8)

CN(C)CC#Cc1ccc(OCCCc2sc(N3CCc4cccc(C(=O)Nc5nc6ccccc6s5)c4C3)nc2C(=O)O)c(F)c1
remaining binding (cell-free assay; competition with immobilised ligand; 1 µM): 100%

c1ccc(CNc2nc(N3CCOc4ccccc43)nc3c2CCCC3)cc1
inhibition (target engagement in cells; inhibitor; chemoproteomics; 20 mM): -16.5%

O=C(Nc1nccs1)C(c1cc(F)ccc1O)N1Cc2ccccc2C1=O (stereo not shown)
inhibition (enzyme activity; inhibitor; 1 µM): 9%

O=C(CSc1nc2nccnc2c(=O)n1CCc1ccccc1)Nc1ccccc1
inhibition (enzyme activity; inhibitor; 10 µM): < 20%

CC1CCCN1c1nccc(-c2cnn3ncccc23)n1 (stereo not shown)
remaining binding (binding; 1 µM): 100%

Nc1ncnc2occ(-c3ccc(NC(=O)Nc4cc(C(F)(F)F)ccc4F)cc3)c12
remaining activity (enzyme activity; inhibitor; 20 µM): 5.9%

Cc1ccc(C(=O)Nc2ccc(CN3CCN(C)CC3)c(C(F)(F)F)c2)cc1C#Cc1cnc2cccnn12
remaining activity (enzyme activity; inhibitor; 23.5 nM): 89%

CS(=O)(=O)Nc1cccc(-c2csc(NC(=O)CSc3nc4nccnc4c(=O)n3CCc3ccccc3)n2)c1
inhibition (enzyme activity; inhibitor; 10 µM): 17%

CCCCNc1ncc2c(-c3ccc(F)cc3)nn(C[C@H]3CC[C@H](N)CC3)c2n1
inhibition (target engagement in cells; inhibitor; chemoproteomics; 20 mM): 29.3%

O=C(Nc1cnc(Oc2ccc(F)cc2)nc1)N1CCc2ncccc2[C@@H]1c1ccc(F)cc1
remaining binding (cell-free assay; competition with immobilised ligand; 1 µM): 89%
